# Reference: ChEMBL document CHEMBL1124493, “Synthesis and tumor uptake of 5-82Br- and 5-131I-labeled 5-halo-1-(2-fluoro-2-deoxy-beta-D-ribofuranosyl)uracils” (J Med Chem, 1989)
# System: Nucleic Acid
# Experiment: Incorporation of compound into DNA of human and mammalian cells, by replacing thymidine
# Format: functional
row,Compound,Replacement [%]
1,O=c1[nH]c(=O)n([C@H]2C[C@H](O)[C@@H](CO)O2)cc1Br [BROXURIDINE],43

# Species on record: Mus musculus
# Experiment: Inhibition constant for influx competition with [6-3H]thymidine in mouse erythrocytes
# Format: functional
# How it was run: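 Freshly harvested mouse erythrocytes were exposed to various concentrations of test nucleoside and [6-3H]thymidine, and zero-trans thymidine influx was measured. Extracellular [6-3H]thymidine was measured over time by liquid scintillation counting of aliquots. The Ki for competition at the nucleoside transporter was derived by previously described methods.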
row,Compound,Ki [µM]
1,O=c1[nH]c(=O)n([C@H]2C[C@H](O)[C@@H](CO)O2)cc1I [IDOXURIDINE],210
2,Cc1cn([C@H]2C[C@H](O)[C@@H](CO)O2)c(=O)[nH]c1=O [DOXRIBTIMINE],80
3,O=c1ccn([C@@H]2O[C@H](CO)[C@@H](O)[C@H]2F)c(=O)[nH]1,120
4,O=c1[nH]c(=O)n([C@H]2C[C@H](O)[C@@H](CO)O2)cc1Br [BROXURIDINE],140
5,O=c1ccn([C@H]2C[C@H](O)[C@@H](CO)O2)c(=O)[nH]1 [DEOXYURIDINE],130
